Experiment [1] deals with GluN2B-containing NMDA receptors. The following applies: ref Williams, 1993; cited from earlier work.
The target in the next experiment is GluN1/GluN2A (Rattus norvegicus, UniProt P35439+Q00959). As to the kind of experiment: Whole-cell voltage-clamp recordings, HEK293 cells, rapid solution exchange. Type of experiment: cell-based. The following applies: 50 μM glutamate. In short, it runs like this: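 HEK293 cells were plated on poly-D-lysine coverslips about 48 h ahead and calcium-phosphate cotransfected with GluN1, GluN2A and GFP (1:1:1). 200 μM D,L-APV and 200 μM 7-chlorokynurenic acid were added after transfection. Whole-cell recording was done about 24 h later at −60 mV and 23°C on lifted cells with piezo-driven theta-glass exchange.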

Where [2] appears, read: brief application (10 ms) of 1000 μM glycine, antagonist 0.3 μM.

Chain of GluN1/GluN2A (Q00959 23-1464, other chains not shown): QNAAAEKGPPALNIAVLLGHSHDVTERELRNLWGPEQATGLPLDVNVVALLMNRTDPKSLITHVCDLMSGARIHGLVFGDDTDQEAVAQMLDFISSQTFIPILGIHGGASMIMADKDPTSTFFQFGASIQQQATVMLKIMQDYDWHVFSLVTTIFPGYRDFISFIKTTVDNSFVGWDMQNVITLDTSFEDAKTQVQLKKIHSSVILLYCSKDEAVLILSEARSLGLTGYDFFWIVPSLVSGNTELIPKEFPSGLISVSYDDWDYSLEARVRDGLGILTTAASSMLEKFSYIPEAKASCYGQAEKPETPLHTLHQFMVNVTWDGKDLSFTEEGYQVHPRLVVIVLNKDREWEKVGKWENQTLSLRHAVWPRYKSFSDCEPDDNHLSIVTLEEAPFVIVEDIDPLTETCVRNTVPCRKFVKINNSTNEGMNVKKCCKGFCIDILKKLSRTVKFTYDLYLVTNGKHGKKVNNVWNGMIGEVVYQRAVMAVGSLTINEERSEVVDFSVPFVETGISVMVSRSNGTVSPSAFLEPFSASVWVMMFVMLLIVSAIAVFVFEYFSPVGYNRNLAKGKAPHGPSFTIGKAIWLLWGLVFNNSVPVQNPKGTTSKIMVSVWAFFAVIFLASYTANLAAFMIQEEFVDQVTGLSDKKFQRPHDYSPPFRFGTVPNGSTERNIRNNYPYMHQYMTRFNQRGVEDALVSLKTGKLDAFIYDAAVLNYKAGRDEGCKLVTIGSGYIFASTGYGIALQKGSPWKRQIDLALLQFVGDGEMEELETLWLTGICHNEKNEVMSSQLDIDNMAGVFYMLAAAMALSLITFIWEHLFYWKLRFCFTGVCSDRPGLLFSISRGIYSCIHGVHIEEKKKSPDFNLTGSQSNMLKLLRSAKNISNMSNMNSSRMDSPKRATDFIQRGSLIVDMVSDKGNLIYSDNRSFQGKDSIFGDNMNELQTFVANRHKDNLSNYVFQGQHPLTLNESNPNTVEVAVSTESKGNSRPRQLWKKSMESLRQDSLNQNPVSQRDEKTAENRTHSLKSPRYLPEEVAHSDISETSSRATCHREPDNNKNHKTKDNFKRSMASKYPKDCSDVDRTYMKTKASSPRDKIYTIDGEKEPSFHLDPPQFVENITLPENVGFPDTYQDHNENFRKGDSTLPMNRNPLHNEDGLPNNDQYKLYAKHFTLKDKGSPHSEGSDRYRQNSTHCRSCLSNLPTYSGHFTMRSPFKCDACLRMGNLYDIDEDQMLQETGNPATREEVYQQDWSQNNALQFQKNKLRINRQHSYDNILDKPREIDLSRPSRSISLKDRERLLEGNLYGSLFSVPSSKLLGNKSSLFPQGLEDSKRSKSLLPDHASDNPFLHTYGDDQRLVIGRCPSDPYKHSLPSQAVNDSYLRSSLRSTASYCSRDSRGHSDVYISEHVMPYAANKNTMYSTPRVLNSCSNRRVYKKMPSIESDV

Take `CC(C(O)c1ccc(O)cc1)N1CCC(Cc2ccccc2)CC1` (stereo not shown) [ifenprodil]: the “selectivity for GluN2B-containing NMDA receptors” value in experiment [1] was “over 500 fold”.
In the case of `O=C(O)c1cc(O)c2ccc(Cl)cc2n1` [7CKA, 7-chlorokynurenic acid], at GluN1/GluN2A (setting [2]), the “% fast” value came out at 34 ± 6%, the τfast was determined as 46 ± 7 ms and the τslow was 158 ± 10 ms. In addition, the “deactivation time constant, mono-exponential fit (τslow)” value at GluN1/GluN2A (long application (5 seconds) of 1000 μM glycine, antagonist 0.3 μM) is 128 ± 14 ms.
For the molecule `O=C(O)c1cc(O)c2c(Cl)cc(Cl)cc2n1` [DCKA, 7,5-dichlorokynurenic acid], the “Peak response to a brief glycine application” value on GluN1/GluN2A (0.3 μM, 1 mM glycine 10 ms) was 43 ± 13 % of control. Besides, the “Effect on deactivation time course” value on GluN1/GluN2A (0.3 μM, brief (10 ms) or long (5 seconds) 1 mM glycine) is given as “did not alter the deactivation time course”.

The record behind these values is paper PMC3355950 (The Journal of Neuroscience, 2012).
